# Measurements published in ChEMBL document CHEMBL2010643 (Bioorg Med Chem Lett, 2012).
# Activity calls are given as the source filed them. The rule behind the calls is not given here.
# Experiments:
# [1] = test system: Leucine-rich repeat serine/threonine-protein kinase 2 (Homo sapiens), Q5S007 [A2016T]; experiment: Inhibition of LRRK2 A2016T mutant phosphorylation at Ser910 expressed in HEK293 cells at 1 to 3 uM after 90 mins by immunoblot analysis; type: cell-based
# [2] = biological target: Eukaryotic translation initiation factor 2-alpha kinase 3 (Homo sapiens) (UniProt Q9NZJ5); experiment: Inhibition of EIF2AK3 assessed as residual activity at 10 uM relative to control
# Chain of Eukaryotic translation initiation factor 2-alpha kinase 3 (Homo sapiens) (Q9NZJ5 whole entry): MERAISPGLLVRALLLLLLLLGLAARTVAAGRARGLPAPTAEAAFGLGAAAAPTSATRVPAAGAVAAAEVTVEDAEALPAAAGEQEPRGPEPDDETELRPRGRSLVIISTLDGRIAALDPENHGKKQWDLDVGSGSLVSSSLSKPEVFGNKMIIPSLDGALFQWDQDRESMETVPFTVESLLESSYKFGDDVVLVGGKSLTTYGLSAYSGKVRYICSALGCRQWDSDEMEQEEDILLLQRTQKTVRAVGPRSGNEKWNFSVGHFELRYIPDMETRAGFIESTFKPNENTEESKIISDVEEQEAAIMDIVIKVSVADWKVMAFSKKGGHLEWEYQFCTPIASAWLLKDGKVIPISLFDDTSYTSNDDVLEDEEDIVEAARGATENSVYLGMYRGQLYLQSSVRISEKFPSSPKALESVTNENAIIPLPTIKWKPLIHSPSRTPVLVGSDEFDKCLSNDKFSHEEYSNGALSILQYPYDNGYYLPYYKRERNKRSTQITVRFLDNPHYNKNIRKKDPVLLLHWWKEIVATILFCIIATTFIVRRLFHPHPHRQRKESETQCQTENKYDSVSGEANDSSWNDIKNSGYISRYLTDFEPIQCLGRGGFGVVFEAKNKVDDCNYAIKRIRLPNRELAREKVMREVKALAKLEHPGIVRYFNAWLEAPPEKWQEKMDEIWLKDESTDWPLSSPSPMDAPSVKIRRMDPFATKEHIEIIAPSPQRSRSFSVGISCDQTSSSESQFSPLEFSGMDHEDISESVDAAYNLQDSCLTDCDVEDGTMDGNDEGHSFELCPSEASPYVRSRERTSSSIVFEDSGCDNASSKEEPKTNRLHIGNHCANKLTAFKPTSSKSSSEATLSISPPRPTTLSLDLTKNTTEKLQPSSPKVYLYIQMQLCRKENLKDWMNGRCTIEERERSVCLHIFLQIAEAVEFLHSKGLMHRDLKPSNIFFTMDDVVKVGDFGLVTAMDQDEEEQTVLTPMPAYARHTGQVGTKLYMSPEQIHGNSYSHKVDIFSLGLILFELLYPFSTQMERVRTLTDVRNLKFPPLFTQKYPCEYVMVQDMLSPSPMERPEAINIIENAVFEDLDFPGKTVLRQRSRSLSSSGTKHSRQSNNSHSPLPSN
# [3] = biological target: Tyrosine-protein kinase ZAP-70 (Homo sapiens) (UniProt P43403); experiment: Inhibition of ZAP70 assessed as residual activity at 1 uM relative to control
# In short: (§1)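 Radioactivity-based enzymatic kinase assays run across a 124-kinase profiling panel (Dundee), reporting the remaining kinase activity relative to a control.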
# [4] = biological target: Dual specificity protein kinase TTK (Homo sapiens) (UniProt P33981); experiment: Inhibition of TTK assessed as residual activity at 10 uM relative to control; in short: as §1
# [5] = biological target: Dual specificity mitogen-activated protein kinase kinase 2 (Homo sapiens) (UniProt P36507); experiment: Inhibition of MKK2 assessed as residual activity at 1 uM relative to control
# Chain of Dual specificity mitogen-activated protein kinase kinase 2 (Homo sapiens) (P36507 whole entry): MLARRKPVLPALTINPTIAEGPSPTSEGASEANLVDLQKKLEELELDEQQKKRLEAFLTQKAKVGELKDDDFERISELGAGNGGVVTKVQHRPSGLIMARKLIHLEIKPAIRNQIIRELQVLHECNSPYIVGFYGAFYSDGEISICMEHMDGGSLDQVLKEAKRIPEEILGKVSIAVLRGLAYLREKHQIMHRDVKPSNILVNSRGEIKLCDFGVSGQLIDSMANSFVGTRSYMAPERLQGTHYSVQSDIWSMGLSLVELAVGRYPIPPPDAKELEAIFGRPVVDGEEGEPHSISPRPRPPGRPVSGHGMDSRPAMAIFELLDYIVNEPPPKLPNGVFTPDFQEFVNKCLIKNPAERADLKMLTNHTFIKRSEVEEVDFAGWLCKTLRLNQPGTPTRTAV
# [6] = biological target: Proto-oncogene tyrosine-protein kinase Src (Homo sapiens) (UniProt P12931); experiment: Inhibition of Src assessed as residual activity at 1 uM relative to control
# Mus musculus [7] = experiment: Inhibition of LRRK2 phosphorylation at Ser910 in C57BL/6 mouse kidney at 10 mg/kg, po administered for 8 hrs followed by 2 hrs dosing; type: functional, organism-based; design: dose 10 mg/kg
# In short: (§2)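 Mice were dosed by oral gavage at 10 or 50 mg/kg. Brain, spleen and kidney were collected. Endogenous LRRK2 was resolved by SDS–PAGE and blotted with phospho-specific antibodies to Ser910 and Ser935 and with an antibody to total LRRK2.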
# [8] = biological target: Serine/threonine-protein kinase 16 (Homo sapiens) (UniProt O75716); experiment: Inhibition of MPSK1 assessed as residual activity at 1 uM relative to control
# [9] = biological target: Serine/threonine-protein kinase Sgk1 (Homo sapiens) (UniProt O00141); experiment: Inhibition of SGK1 assessed as residual activity at 1 uM relative to control
# [10] = biological target: T1, Leucine-rich repeat serine/threonine-protein kinase 2 (Homo sapiens, UniProt Q5S007); experiment: Inhibition of wild type LRRK2 phosphorylation at Ser910 in human lymphoblastoid cells at 0.03 to 3 uM after 90 mins by Western blot analysis; type: cell-based
# T1 sequence (Q5S007 whole entry): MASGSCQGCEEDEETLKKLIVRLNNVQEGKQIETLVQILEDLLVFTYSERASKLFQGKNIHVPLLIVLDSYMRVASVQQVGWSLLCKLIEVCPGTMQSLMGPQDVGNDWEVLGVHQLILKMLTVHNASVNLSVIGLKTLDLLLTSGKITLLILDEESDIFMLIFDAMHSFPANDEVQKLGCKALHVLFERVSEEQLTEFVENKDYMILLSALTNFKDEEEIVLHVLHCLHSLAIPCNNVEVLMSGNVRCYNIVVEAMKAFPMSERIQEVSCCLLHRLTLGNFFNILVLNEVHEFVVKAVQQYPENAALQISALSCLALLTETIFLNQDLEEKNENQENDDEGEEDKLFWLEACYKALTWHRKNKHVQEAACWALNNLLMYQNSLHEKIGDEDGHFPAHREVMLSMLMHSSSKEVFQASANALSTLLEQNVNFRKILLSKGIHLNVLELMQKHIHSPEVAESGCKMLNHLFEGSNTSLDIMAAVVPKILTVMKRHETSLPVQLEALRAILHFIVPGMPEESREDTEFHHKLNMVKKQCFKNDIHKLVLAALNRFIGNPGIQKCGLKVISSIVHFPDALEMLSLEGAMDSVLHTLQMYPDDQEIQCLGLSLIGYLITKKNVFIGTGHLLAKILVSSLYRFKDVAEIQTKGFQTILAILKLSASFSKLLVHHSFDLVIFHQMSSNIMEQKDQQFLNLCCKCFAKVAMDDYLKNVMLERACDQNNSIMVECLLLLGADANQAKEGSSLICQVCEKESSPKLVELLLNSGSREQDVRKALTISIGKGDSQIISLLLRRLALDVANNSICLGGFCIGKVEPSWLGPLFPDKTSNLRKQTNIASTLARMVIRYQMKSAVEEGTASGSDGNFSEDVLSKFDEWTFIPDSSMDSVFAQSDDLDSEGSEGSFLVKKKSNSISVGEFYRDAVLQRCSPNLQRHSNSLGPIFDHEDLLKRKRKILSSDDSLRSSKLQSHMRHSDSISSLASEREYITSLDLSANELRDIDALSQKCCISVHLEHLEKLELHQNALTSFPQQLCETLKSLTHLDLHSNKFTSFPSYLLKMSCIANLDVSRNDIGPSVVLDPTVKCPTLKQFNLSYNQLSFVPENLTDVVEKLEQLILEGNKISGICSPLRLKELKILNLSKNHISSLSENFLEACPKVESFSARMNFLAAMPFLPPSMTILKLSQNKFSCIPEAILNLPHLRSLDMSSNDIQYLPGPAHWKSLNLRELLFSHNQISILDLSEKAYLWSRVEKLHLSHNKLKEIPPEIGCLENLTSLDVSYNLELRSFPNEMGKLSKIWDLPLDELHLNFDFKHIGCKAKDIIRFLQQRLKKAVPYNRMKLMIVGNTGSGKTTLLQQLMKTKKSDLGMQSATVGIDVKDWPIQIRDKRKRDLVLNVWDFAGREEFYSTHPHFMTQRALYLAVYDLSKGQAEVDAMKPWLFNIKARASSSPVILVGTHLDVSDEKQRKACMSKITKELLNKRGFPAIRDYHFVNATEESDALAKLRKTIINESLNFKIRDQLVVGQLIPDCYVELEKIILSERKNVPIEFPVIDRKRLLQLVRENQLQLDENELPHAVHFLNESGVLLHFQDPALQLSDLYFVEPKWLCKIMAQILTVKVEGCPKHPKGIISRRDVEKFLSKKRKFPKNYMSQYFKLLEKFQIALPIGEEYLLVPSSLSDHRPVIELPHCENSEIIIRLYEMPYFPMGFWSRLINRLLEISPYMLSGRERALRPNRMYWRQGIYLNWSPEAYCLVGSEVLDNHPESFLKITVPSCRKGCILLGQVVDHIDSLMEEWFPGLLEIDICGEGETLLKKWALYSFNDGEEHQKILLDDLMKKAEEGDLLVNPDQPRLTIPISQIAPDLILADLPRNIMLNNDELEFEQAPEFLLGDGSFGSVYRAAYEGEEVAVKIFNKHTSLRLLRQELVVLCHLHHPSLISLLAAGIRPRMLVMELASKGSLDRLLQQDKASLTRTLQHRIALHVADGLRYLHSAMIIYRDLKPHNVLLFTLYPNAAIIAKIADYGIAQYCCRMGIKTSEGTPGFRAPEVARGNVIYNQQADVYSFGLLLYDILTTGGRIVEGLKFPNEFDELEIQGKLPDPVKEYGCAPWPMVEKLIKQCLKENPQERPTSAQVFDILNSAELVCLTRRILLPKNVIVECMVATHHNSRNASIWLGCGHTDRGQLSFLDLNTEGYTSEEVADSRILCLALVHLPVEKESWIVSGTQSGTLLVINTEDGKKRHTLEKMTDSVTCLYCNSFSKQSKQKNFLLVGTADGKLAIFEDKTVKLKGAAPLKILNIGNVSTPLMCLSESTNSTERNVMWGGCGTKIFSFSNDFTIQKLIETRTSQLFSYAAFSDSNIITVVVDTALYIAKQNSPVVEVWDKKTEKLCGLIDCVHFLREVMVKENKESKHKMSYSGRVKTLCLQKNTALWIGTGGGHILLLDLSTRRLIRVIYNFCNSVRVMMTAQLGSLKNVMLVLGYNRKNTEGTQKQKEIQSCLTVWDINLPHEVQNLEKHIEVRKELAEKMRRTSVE
# [11] = biological target: Serine/threonine-protein kinase pim-1 (Homo sapiens) (UniProt P11309); experiment: Inhibition of PIM1 assessed as residual activity at 10 uM relative to control
# [12] = biological target: Serine/threonine-protein kinase pim-2 (Homo sapiens) (UniProt Q9P1W9); experiment: Inhibition of PIM2 assessed as residual activity at 1 uM relative to control
# [13] = biological target: Dual specificity mitogen-activated protein kinase kinase 6 (Homo sapiens) (UniProt P52564); experiment: Inhibition of MKK6 assessed as residual activity at 10 uM relative to control
# Chain of Dual specificity mitogen-activated protein kinase kinase 6 (Homo sapiens) (P52564 whole entry): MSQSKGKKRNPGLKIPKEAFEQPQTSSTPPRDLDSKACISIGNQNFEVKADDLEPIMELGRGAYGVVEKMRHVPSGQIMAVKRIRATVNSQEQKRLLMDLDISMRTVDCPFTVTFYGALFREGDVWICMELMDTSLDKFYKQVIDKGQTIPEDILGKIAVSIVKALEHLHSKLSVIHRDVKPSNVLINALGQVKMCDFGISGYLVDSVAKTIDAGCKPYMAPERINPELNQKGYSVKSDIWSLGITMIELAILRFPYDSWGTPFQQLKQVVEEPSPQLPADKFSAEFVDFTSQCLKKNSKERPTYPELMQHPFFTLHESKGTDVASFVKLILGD
# [14] = biological target: Ribosomal protein S6 kinase beta-1 (Homo sapiens) (UniProt P23443); experiment: Inhibition of S6K1 assessed as residual activity at 10 uM relative to control
# Mus musculus [15] = experiment: Inhibition of LRRK2 phosphorylation at Ser935 in C57BL/6 mouse brain at 10 to 50 mg/kg, po administered for 8 hrs followed by 2 hrs dosing; type: functional, organism-based; in short: as §2
# [16] = biological target: Eukaryotic translation initiation factor 2-alpha kinase 3 (Homo sapiens) (UniProt Q9NZJ5); experiment: Inhibition of EIF2AK3 assessed as residual activity at 1 uM relative to control
# In short: (§3)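 Standard radioactivity-based enzymatic assays were run across a 124-kinase panel (Dundee profiling), with compound at 1 µM. Kinase activity was expressed relative to control.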
# [17] = biological target: T1, Leucine-rich repeat serine/threonine-protein kinase 2; experiment: Inhibition of wild-type LRRK2 phosphorylation at Ser935 expressed in HEK293 cells at 0.1 to 0.3 uM after 90 mins by immunoblot analysis; type: cell-based
# In short: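 HEK293 cells stably expressing wild-type GFP-LRRK2 exposed to DMSO or increasing inhibitor concentrations for 90 min. Lysates immunoblotted for LRRK2 phosphorylated at Ser910 and Ser935 and for total LRRK2.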
# [18] = biological target: Receptor-interacting serine/threonine-protein kinase 2 (Homo sapiens) (UniProt O43353); experiment: Inhibition of RIPK2 assessed as residual activity at 10 uM relative to control
# [19] = biological target: Serine/threonine-protein kinase TBK1 (Homo sapiens) (UniProt Q9UHD2); experiment: Inhibition of TBK1 assessed as residual activity at 10 uM relative to control
# Chain of Serine/threonine-protein kinase TBK1 (Homo sapiens) (Q9UHD2 whole entry): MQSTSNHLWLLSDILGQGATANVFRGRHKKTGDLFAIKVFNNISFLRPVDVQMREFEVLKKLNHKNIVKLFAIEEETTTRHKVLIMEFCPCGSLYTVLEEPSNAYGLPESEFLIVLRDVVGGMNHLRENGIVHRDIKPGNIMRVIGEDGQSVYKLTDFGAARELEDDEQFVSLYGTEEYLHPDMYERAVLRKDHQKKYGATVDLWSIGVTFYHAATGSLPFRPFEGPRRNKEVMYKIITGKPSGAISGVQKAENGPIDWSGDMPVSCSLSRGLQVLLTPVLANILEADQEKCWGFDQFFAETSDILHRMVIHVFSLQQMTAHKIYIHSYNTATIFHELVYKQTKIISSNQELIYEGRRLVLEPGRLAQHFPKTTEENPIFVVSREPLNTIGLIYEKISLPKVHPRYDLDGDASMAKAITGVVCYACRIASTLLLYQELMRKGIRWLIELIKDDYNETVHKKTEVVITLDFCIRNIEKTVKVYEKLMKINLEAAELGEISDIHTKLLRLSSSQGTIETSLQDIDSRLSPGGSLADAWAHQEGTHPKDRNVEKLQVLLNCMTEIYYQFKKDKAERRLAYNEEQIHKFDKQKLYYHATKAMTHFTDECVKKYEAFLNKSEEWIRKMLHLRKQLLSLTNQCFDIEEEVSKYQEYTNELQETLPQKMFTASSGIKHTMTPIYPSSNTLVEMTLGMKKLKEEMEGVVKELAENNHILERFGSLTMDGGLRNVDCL
# [20] = biological target: Serine/threonine-protein kinase TBK1 (Homo sapiens) (UniProt Q9UHD2); experiment: Inhibition of TBK1 assessed as residual activity at 1 uM relative to control
# [21] = biological target: Serine/threonine-protein kinase N2 (Homo sapiens) (UniProt Q16513); experiment: Inhibition of PRK2 assessed as residual activity at 1 uM relative to control
# [22] = biological target: Cyclin-dependent kinase 2/cyclin A (Homo sapiens) (UniProt P24941+P20248+P78396); experiment: Inhibition of CDK2-Cyclin A assessed as residual activity at 1 uM relative to control; type: protein-complex assay; in short: as §3
# [23] = biological target: Angiopoietin-1 receptor (Homo sapiens) (UniProt Q02763); experiment: Inhibition of TIE2 assessed as residual activity at 1 uM relative to control
# [24] = biological target: Serine/threonine-protein kinase STK11 (Homo sapiens) (UniProt Q15831); experiment: Inhibition of LKB1 assessed as residual activity at 10 uM relative to control
# [25] = biological target: Insulin receptor-related protein (Homo sapiens) (UniProt P14616); experiment: Inhibition of IRR assessed as residual activity at 1 uM relative to control
# [26] = biological target: Protein kinase C alpha type (Homo sapiens) (UniProt P17252); experiment: Inhibition of PKCalpha assessed as residual activity at 1 uM relative to control
# [27] = biological target: Dual specificity mitogen-activated protein kinase kinase 1 (Homo sapiens) (UniProt Q02750); experiment: Inhibition of MKK1 assessed as residual activity at 1 uM relative to control
# Mus musculus [28] = experiment: Inhibition of LRRK2 phosphorylation at Ser935 in C57BL/6 mouse spleen at 10 mg/kg, po administered for 8 hrs followed by 2 hrs dosing; type: functional, organism-based; design: dose 10 mg/kg; in short: as §2
# [29] = biological target: Death-associated protein kinase 1 (Homo sapiens) (UniProt P53355); experiment: Inhibition of DAPK1 assessed as residual activity at 1 uM relative to control; in short: as §3
# Brain = experiment: AUClast in Swiss albino mouse brain at 10 mg/kg, po; type: ADME, organism-based; design: time 0 - last, dose 10 mg/kg, route oral; settings: in vivo
# In short: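 Male Swiss Albino mice were given a single dose, either intravenous at 1 mg/kg or oral at 10 mg/kg. AUClast was measured in plasma and in brain. Half-life, plasma clearance, volume of distribution and oral bioavailability were derived from the plasma data.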
# [30] = biological target: Serine/threonine-protein kinase PAK 5 (Homo sapiens) (UniProt Q9P286); experiment: Inhibition of PAK5 assessed as residual activity at 1 uM relative to control
# Mus musculus [31] = experiment: Inhibition of LRRK2 phosphorylation at Ser910 in C57BL/6 mouse brain at 10 to 50 mg/kg, po administered for 8 hrs followed by 2 hrs dosing; type: functional, organism-based; in short: as §2
# [32] = biological target: T1, Leucine-rich repeat serine/threonine-protein kinase 2; experiment: Inhibition of wild type LRRK2 phosphorylation at Ser935 in human lymphoblastoid cells at 0.03 to 3 uM after 90 mins by Western blot analysis; type: cell-based
compound,measurement,setting,value
COc1cc(N2CCC(N3CCN(C)CC3)CC2)ccc1Nc1ncc(Cl)c(Nc2ccccc2S(=O)(=O)C(C)C)n1 [TAE-684],inhibition,[1],Active
same,Activity,[2],95%
same,Activity,[3],113%
same,Activity,[4],47%
same,Activity,[5],69%
same,Activity,[6],44%
same,inhibition,Mus musculus [7],Active
same,Activity,[8],102%
same,Activity,[9],88%
same,inhibition,[10],Active
same,Activity,[11],101%
same,Activity,[12],91%
same,Activity,[13],75%
same,Activity,[14],68%
same,inhibition,Mus musculus [15],inactive
same,Activity,[16],101%
same,inhibition,[17],Active
same,Activity,[18],59%
same,Activity,[19],71%
same,Activity,[20],93%
same,Activity,[21],51%
same,Activity,[22],68%
same,Activity,[23],18%
same,Activity,[24],77%
same,Activity,[25],98%
same,Activity,[26],109%
same,Activity,[27],91%
same,inhibition,Mus musculus [28],Active
same,Activity,[29],98%
same,AUClast,Brain,14430 ng·h/mL
same,Activity,[30],66%
same,inhibition,Mus musculus [31],inactive
same,inhibition,[32],Active
